Test results as given in ChEMBL document CHEMBL1148199, “Synthesis, conformational analysis, and cytotoxicity of new analogues of the natural cyclodepsipeptide jaspamide” (J Nat Prod, 2004).
In brackets after ≈: the same amount, converted by molar mass. Activity calls are given as the source filed them. The rule behind the calls is not given here.

Key:
[1] = system: A10; assay: Effect on cell morphology in rat A10 cells assessed as actin aggregation at 0.85 nM by immunofluorescence assay; assay type: functional, cell-based
Outline: (§1)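 A-10 rat aortic smooth muscle cells were grown to near-confluency on glass coverslips and treated for 24 h. Microfilaments were stained with monoclonal anti-β-actin followed by fluorescein-conjugated anti-mouse IgG. Actin aggregation was scored by immunofluorescence microscopy. Microtubules were stained in parallel samples with anti-β-tubulin and the same secondary antibody.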

[2] = system: A10; assay: Effect on cell morphology in rat A10 cells assessed as actin aggregation at 23 nM by immunofluorescence assay; assay type: functional, cell-based; outline: as §1
[3] = system: A10; assay: Effect on cell morphology in rat A10 cells assessed as microfilaments depolymerization by immunofluorescence assay; assay type: functional, cell-based
Outline: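 A-10 rat smooth muscle cells grown to near-confluency on glass coverslips and exposed to compounds at micromolar amounts for 24 h. Jaspamide served as positive control. Microfilaments stained with monoclonal anti-β-actin, then fluorescein-conjugated anti-mouse IgG. Read-out: actin aggregation and cellular aberrations such as binucleated cells.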

[4] = system: T-24; assay: Antiproliferative activity against human T24 cells after 48 hrs by SRB assay; assay type: functional, cell-based; details: T-24, 48 h
Outline: (§2)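 Human cell lines (T24 bladder carcinoma, MCF-7, NCI/ADR) kept in RPMI-1640 with 10% FBS and 50 μg/mL gentamycin at 37 °C, 5% CO2. Plated at ~15% confluency and left 24 h to attach. Treated in triplicate with varying concentrations for 48 h. Survival measured by sulforhodamine B binding as % of control cultures. IC50 is the concentration giving 50% inhibition of proliferation.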

[5] = Antiproliferative activity against multidrug-resistant human NCI/ADR cells expressing p-glycoprotein after 48 hrs by SRB assay; assay type: functional, cell-based; details: NCI/ADR-RES; outline: as §2
[6] = system: A10; assay: Antiproliferative activity against rat A10 cells after 48 hrs by SRB assay; assay type: cell-based; details: A10, 48 h
Outline: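 A-10 rat aortic smooth muscle cells kept in α-MEM with 10% FBS and 50 μg/mL gentamycin at 37 °C, 5% CO2. Seeded at ~15% confluency, 24 h recovery, then triplicate 48 h exposure to a concentration series. SRB binding read against control cultures. IC50 is the concentration causing 50% inhibition of proliferation.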

[7] = system: A10; assay: Effect on cell morphology in rat A10 cells assessed microtubule depolymerization by immunofluorescence assay; assay type: functional, cell-based
Outline: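 Near-confluent A-10 cells on glass coverslips treated with compounds at micromolar amounts for 24 h. Microtubules immunostained with monoclonal anti-β-tubulin followed by fluorescein-conjugated anti-mouse IgG and examined for changes in the microtubule network.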

[8] = system: MCF7; assay: Antiproliferative activity against human MCF7 cells after 48 hrs by SRB assay; details: MCF7, 48 h

Row | SMILES | Activity [1] | Activity [2] | Activity [3] | IC50 [4] [µg/mL] | IC50 [5] [µg/mL] | IC50 [6] [µg/mL] | Activity [7] | IC50 [8] [µg/mL]
1 | C/C1=C\[C@H](C)C[C@H](C)OC(=O)C[C@H](c2ccc(O)cc2)NC(=O)[C@@H](Cc2c(Br)[nH]c3ccccc23)N(C)C(=O)[C@H](C)NC(=O)[C@@H](C)C1 | Active | Active |  |  |  |  |  | 
2 | CC(C)[C@@H]1NC(=O)[C@@H](Cc2c[nH]c3ccccc23)NC(=O)[C@H](C)NC(=O)CCCCCCCNC1=O |  |  | inactive | > 100 | > 100 | > 100 | inactive | > 100
3 | CC(C)[C@@H]1NC(=O)[C@@H](Cc2c[nH]c3ccccc23)NC(=O)[C@H](C)NC(=O)CCCCCNC1=O |  |  | inactive | 10.3 (≈ 21.9 µM) | 12.5 (≈ 26.6 µM) | 2 (≈ 4.26 µM) | inactive | 1.8 (≈ 3.83 µM)
4 | CC(C)[C@@H]1NC(=O)[C@@H](Cc2c[nH]c3ccccc23)NC(=O)[C@H](C)NC(=O)CCNC(=O)CCCCNC1=O |  |  | inactive | 19 (≈ 36.1 µM) | 24 (≈ 45.6 µM) | 4.3 (≈ 8.17 µM) | inactive | 3 (≈ 5.7 µM)
